Measured values published in ChEMBL document CHEMBL3627695, “1-Benzyl-2-methyl-3-indolylmethylene barbituric acid derivatives: Anti-cancer agents that target nucleophosmin 1 (NPM1)” (Bioorg Med Chem, 2015).
Calls of active or inactive are those of the source. The rule behind the calls is not given here.

Key:
CCRF-CEM = experiment: Anticancer activity against human CCRF-CEM cells after 48 hrs by sulforhodamine B assay; format: functional
Outline: (§1)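 NCI-60 human tumour cell line panel. Compounds dissolved in DMSO/H2O and tested at five 10-fold dilutions (10⁻⁴ M to 10⁻⁸ M) for 48 hr. GI50 is the molar concentration giving 50% reduction in net cell growth relative to cell numbers on day 0.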

HL-60(TB) = experiment: Anticancer activity against human HL-60(TB) cells after 48 hrs by sulforhodamine B assay; format: functional; conditions: HL-60, 48 h; outline: as §1
K562 = experiment: Anticancer activity against human K562 cells after 48 hrs by sulforhodamine B assay; format: functional; conditions: K562, 48 h; outline: as §1
[1] = Anticancer activity against human MOLT4 cells after 48 hrs by sulforhodamine B assay; format: functional; conditions: MOLT-4, 48 h; outline: as §1
[2] = Anticancer activity against human RPMI8226 cells after 48 hrs by sulforhodamine B assay; format: functional; conditions: RPMI-8226, 48 h; outline: as §1
SR = experiment: Anticancer activity against human SR cells after 48 hrs by sulforhodamine B assay; format: functional
Outline: (§2)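 NCI-60 panel protocol. Compounds were dissolved in DMSO/H2O and tested at five 10-fold concentrations (10⁻⁴ to 10⁻⁸ M) with 48 hr incubation. GI50 is the molar concentration giving a 50% reduction in net cell growth relative to cell numbers on day 0.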

A549 = experiment: Anticancer activity against human A549/ATCC cells after 48 hrs by sulforhodamine B assay; format: functional; conditions: A549, 48 h; outline: as §1
HOP-62 = experiment: Anticancer activity against human HOP62 cells after 48 hrs by sulforhodamine B assay; format: functional; conditions: HOP-62, 48 h; outline: as §1
[3] = Anticancer activity against human HOP92 cells after 48 hrs by sulforhodamine B assay; format: functional; conditions: HOP-92, 48 h; outline: as §1
NCI-H226 = experiment: Anticancer activity against human NCI-H226 cells after 48 hrs by sulforhodamine B assay; format: functional; conditions: NCI-H226, 48 h; outline: as §1
NCI-H322M = experiment: Anticancer activity against human NCI-H322M cells after 48 hrs by sulforhodamine B assay; format: functional; outline: as §1
NCI-H460 = experiment: Anticancer activity against human NCI-H460 cells after 48 hrs by sulforhodamine B assay; format: functional; conditions: NCI-H460, 48 h; outline: as §1
NCI-H522 = experiment: Anticancer activity against human NCI-H522 cells after 48 hrs by sulforhodamine B assay; format: functional; conditions: NCI-H522, 48 h; outline: as §1
[4] = Anticancer activity against human COLO205 cells after 48 hrs by sulforhodamine B assay; format: functional; conditions: COLO 205, 48 h; outline: as §1
[5] = Anticancer activity against human HCC2998 cells after 48 hrs by sulforhodamine B assay; format: functional; conditions: HCC 2998, 48 h; outline: as §1
HCT-116 = experiment: Anticancer activity against human HCT116 cells after 48 hrs by sulforhodamine B assay; format: functional; conditions: HCT-116, 48 h; outline: as §1
HCT-15 = experiment: Anticancer activity against human HCT15 cells after 48 hrs by sulforhodamine B assay; format: functional; conditions: HCT-15, 48 h; outline: as §1
HT-29 = experiment: Anticancer activity against human HT-29 cells after 48 hrs by sulforhodamine B assay; format: functional; conditions: HT-29, 48 h; outline: as §1
KM12 = experiment: Anticancer activity against human KM12 cells after 48 hrs by sulforhodamine B assay; format: functional; conditions: KM12, 48 h; outline: as §1
SW-620 = experiment: Anticancer activity against human SW620 cells after 48 hrs by sulforhodamine B assay; format: functional; conditions: SW-620, 48 h; outline: as §2
SF-268 = experiment: Anticancer activity against human SF268 cells after 48 hrs by sulforhodamine B assay; format: functional; conditions: SF-268, 48 h; outline: as §1
[6] = Anticancer activity against human SF295 cells after 48 hrs by sulforhodamine B assay; format: functional; conditions: SF-295, 48 h; outline: as §1
[7] = Anticancer activity against human SF539 cells after 48 hrs by sulforhodamine B assay; format: functional; conditions: SF-539, 48 h; outline: as §1
SNB-19 = experiment: Anticancer activity against human SNB19 cells after 48 hrs by sulforhodamine B assay; format: functional; conditions: SNB-19, 48 h; outline: as §1
SNB-75 = experiment: Anticancer activity against human SNB75 cells after 48 hrs by sulforhodamine B assay; format: functional; conditions: SNB-75, 48 h; outline: as §1
U-251 = experiment: Anticancer activity against human U251 cells after 48 hrs by sulforhodamine B assay; format: functional; conditions: U-251, 48 h; outline: as §2
[8] = Anticancer activity against human LOXIMVI cells after 48 hrs by sulforhodamine B assay; format: functional; conditions: LOX IMVI; outline: as §1
Malme-3M = experiment: Anticancer activity against human MALME-3M cells after 48 hrs by sulforhodamine B assay; format: functional; outline: as §1
M14 = experiment: Anticancer activity against human M14 cells after 48 hrs by sulforhodamine B assay; format: functional; conditions: M14, 48 h; outline: as §1
MDA-MB-435 = experiment: Anticancer activity against human MDA-MB-435 cells after 48 hrs by sulforhodamine B assay; format: functional; conditions: MDA-MB-435, 48 h; outline: as §1
SK-MEL-2 = experiment: Anticancer activity against human SK-MEL-2 cells after 48 hrs by sulforhodamine B assay; format: functional; conditions: SK-MEL-2, 48 h; outline: as §1
SK-MEL-28 = experiment: Anticancer activity against human SK-MEL-28 cells after 48 hrs by sulforhodamine B assay; format: functional; conditions: SK-MEL-28, 48 h; outline: as §1
SK-MEL-5 = experiment: Anticancer activity against human SK-MEL-5 cells after 48 hrs by sulforhodamine B assay; format: functional; conditions: SK-MEL-5, 48 h; outline: as §1
UACC-257 = experiment: Anticancer activity against human UACC257 cells after 48 hrs by sulforhodamine B assay; format: functional; conditions: UACC-257, 48 h; outline: as §2
IGROV-1 = experiment: Anticancer activity against human IGROV1 cells after 48 hrs by sulforhodamine B assay; format: functional; conditions: IGROV-1, 48 h; outline: as §1
OVCAR-3 = experiment: Anticancer activity against human OVCAR3 cells after 48 hrs by sulforhodamine B assay; format: functional; conditions: OVCAR-3, 48 h; outline: as §1
OVCAR-4 = experiment: Anticancer activity against human OVCAR4 cells after 48 hrs by sulforhodamine B assay; format: functional; conditions: OVCAR-4, 48 h; outline: as §1
OVCAR-5 = experiment: Anticancer activity against human OVCAR5 cells after 48 hrs by sulforhodamine B assay; format: functional; conditions: OVCAR-5, 48 h; outline: as §1
OVCAR-8 = experiment: Anticancer activity against human OVCAR8 cells after 48 hrs by sulforhodamine B assay; format: functional; conditions: OVCAR-8, 48 h; outline: as §1
[9] = Anticancer activity against human NCI-ADR-RES cells after 48 hrs by sulforhodamine B assay; format: functional; outline: as §1
SK-OV-3 = experiment: Anticancer activity against human SKOV3 cells after 48 hrs by sulforhodamine B assay; format: functional; conditions: SK-OV-3, 48 h; outline: as §1
786-0 = experiment: Anticancer activity against human 786-0 cells after 48 hrs by sulforhodamine B assay; format: functional; conditions: 786-0, 48 h; outline: as §1
A498 = experiment: Anticancer activity against human A498 cells after 48 hrs by sulforhodamine B assay; format: functional; conditions: A498, 48 h; outline: as §1
ACHN = experiment: Anticancer activity against human ACHN cells after 48 hrs by sulforhodamine B assay; format: functional; outline: as §1
CAKI-1 = experiment: Anticancer activity against human Caki1 cells after 48 hrs by sulforhodamine B assay; format: functional; conditions: CAKI-1, 48 h; outline: as §1
[10] = Anticancer activity against human RXF393 cells after 48 hrs by sulforhodamine B assay; format: functional; conditions: RXF 393, 48 h; outline: as §1
SN12C = experiment: Anticancer activity against human SN12C cells after 48 hrs by sulforhodamine B assay; format: functional; outline: as §1
TK-10 = experiment: Anticancer activity against human TK10 cells after 48 hrs by sulforhodamine B assay; format: functional; conditions: TK-10, 48 h; outline: as §2
UO-31 = experiment: Anticancer activity against human UO31 cells after 48 hrs by sulforhodamine B assay; format: functional; conditions: UO-31, 48 h; outline: as §2
DU-145 = experiment: Anticancer activity against human DU145 cells after 48 hrs by sulforhodamine B assay; format: functional; conditions: DU-145, 48 h; outline: as §1
MCF7 = experiment: Anticancer activity against human MCF7 cells after 48 hrs by sulforhodamine B assay; format: functional; conditions: MCF7, 48 h; outline: as §1
MDA-MB-231 = experiment: Anticancer activity against human MDA-MB-231 cells after 48 hrs by sulforhodamine B assay; format: functional; conditions: MDA-MB-231, 48 h; outline: as §1
[11] = Anticancer activity against human Hs 578T cells after 48 hrs by sulforhodamine B assay; format: functional; outline: as §1
BT-549 = experiment: Anticancer activity against human BT549 cells after 48 hrs by sulforhodamine B assay; format: functional; conditions: BT-549, 48 h; outline: as §1
T47D = experiment: Anticancer activity against human T47D cells after 48 hrs by sulforhodamine B assay; format: functional; outline: as §2
MDA-MB-468 = experiment: Anticancer activity against human MDA-MB-468 cells after 48 hrs by sulforhodamine B assay; format: functional; conditions: MDA-MB-468, 48 h; outline: as §1
[12] = (§3) Anticancer activity against human OCI-AML3 cells expressing mutant NPM1 assessed as apoptosis for 48 hrs by annexin-V and TO-PRO3 staining based flow cytometry; format: functional, cell-based; conditions: OCI-AML-3, 48 h
Outline: (§4)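 OCI-AML3 cells (NPM1c+) in logarithmic growth, passaged 2–3 times weekly. Cells were exposed to the indicated compound concentrations for 48 hr, then stained with annexin V and TO-PRO 3. Percent apoptotic cells was read by flow cytometry. AP50 is the concentration at which 50% of cells undergo apoptosis.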

OCI-AML-3 = experiment: as §3; format: functional, cell-based; outline: as §4

SMILES: Cc1c(C=C2C(=O)NC(=S)NC2=O)c2ccccc2n1Cc1ccccc1
- GI50 (CCRF-CEM): 590 nM
- GI50 (HL-60(TB)): 290 nM
- GI50 (K562): 1260 nM
- GI50 [1]: 1710 nM
- GI50 [2]: 350 nM
- GI50 (SR): 340 nM
- GI50 (A549): 1850 nM
- GI50 (HOP-62): 1090 nM
- GI50 [3]: 400 nM
- GI50 (NCI-H226): 1880 nM
- GI50 (NCI-H322M): 1630 nM
- GI50 (NCI-H460): 980 nM
- GI50 (NCI-H522): 1850 nM
- GI50 [4]: 1330 nM
- GI50 [5]: 1180 nM
- GI50 (HCT-116): 890 nM
- GI50 (HCT-15): 1300 nM
- GI50 (HT-29): 1370 nM
- GI50 (KM12): 950 nM
- GI50 (SW-620): 1240 nM
- GI50 (SF-268): 1260 nM
- GI50 [6]: 930 nM
- GI50 [7]: 1140 nM
- GI50 (SNB-19): 1310 nM
- GI50 (SNB-75): 1510 nM
- GI50 (U-251): 1160 nM
- GI50 [8]: 530 nM
- GI50 (Malme-3M): 2310 nM
- GI50 (M14): 1400 nM
- GI50 (MDA-MB-435): 1150 nM
- GI50 (SK-MEL-2): 2080 nM
- GI50 (SK-MEL-28): 1660 nM
- GI50 (SK-MEL-5): 1370 nM
- GI50 (UACC-257): 1410 nM
- GI50 (IGROV-1): 970 nM
- GI50 (OVCAR-3): 1180 nM
- GI50 (OVCAR-4): 1240 nM
- GI50 (OVCAR-5): 1750 nM
- GI50 (OVCAR-8): 1130 nM
- GI50 [9]: 1890 nM
- GI50 (SK-OV-3): 1890 nM
- GI50 (786-0): 1580 nM
- GI50 (A498): 1560 nM
- GI50 (ACHN): 1370 nM
- GI50 (CAKI-1): 1570 nM
- GI50 [10]: 1230 nM
- GI50 (SN12C): 1150 nM
- GI50 (TK-10): 1470 nM
- GI50 (UO-31): 880 nM
- GI50 (DU-145): 1310 nM
- GI50 (MCF7): 700 nM
- GI50 (MDA-MB-231): 1340 nM
- GI50 [11]: 510 nM
- GI50 (BT-549): 1600 nM
- GI50 (T47D): 1900 nM
- GI50 (MDA-MB-468): 510 nM
- AC50 [12]: 3310 nM

SMILES: Cc1c(C=C2C(=O)NC(=S)NC2=O)c2ccccc2n1Cc1ccc(Br)cc1
- AC50 [12]: 3300 nM
- Activity (OCI-AML-3): Dose-dependent effect

SMILES: Cc1c(C=C2C(=O)NC(=O)NC2=O)c2ccccc2n1Cc1ccc(Br)cc1
- Activity (OCI-AML-3): inactive

SMILES: COC(=O)c1ccc(Cn2c(C)c(C=C3C(=O)NC(=O)NC3=O)c3ccccc32)cc1
- Activity (OCI-AML-3): inactive
